# Bioassay records as filed in PubChem.
# LMPTP inh: blocks human LMPTP phosphatase. recombinant LMPTP-A, OMFP fluorogenic substrate, fluorescence intensity. AID 651560. inhibition, % at 20 µM. 0.22% of 360,000 active;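 active = compounds that cut the enzyme signal by at least half of the control window in the single-dose screen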;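 also: plate controls were DMSO wells with enzyme plus substrate for no effect and substrate without enzyme for full effect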
#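 Material: LMPTP-A; amount: 0.625 nM enzyme; doses: single 20 µM dose; times: reaction 50 min, room temperature, dark; technique: fluorescence intensity of OMFP turnover product; benchmarks: no-enzyme and uninhibited controls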
# STEP inh: inhibitors of human striatal-enriched phosphatase STEP. 0.25% of 360,000 active. recombinant STEP, OMFP fluorogenic substrate, fluorescence. inhibition, % at 20 µM. AID 588621;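 active = inhibition at 20 µM, scaled per plate between control wells, above about 37%, limit read from the data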;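 also: 0% = DMSO with enzyme and substrate and 100% = substrate only without enzyme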
# Target sequence (P54829 whole entry, looked up): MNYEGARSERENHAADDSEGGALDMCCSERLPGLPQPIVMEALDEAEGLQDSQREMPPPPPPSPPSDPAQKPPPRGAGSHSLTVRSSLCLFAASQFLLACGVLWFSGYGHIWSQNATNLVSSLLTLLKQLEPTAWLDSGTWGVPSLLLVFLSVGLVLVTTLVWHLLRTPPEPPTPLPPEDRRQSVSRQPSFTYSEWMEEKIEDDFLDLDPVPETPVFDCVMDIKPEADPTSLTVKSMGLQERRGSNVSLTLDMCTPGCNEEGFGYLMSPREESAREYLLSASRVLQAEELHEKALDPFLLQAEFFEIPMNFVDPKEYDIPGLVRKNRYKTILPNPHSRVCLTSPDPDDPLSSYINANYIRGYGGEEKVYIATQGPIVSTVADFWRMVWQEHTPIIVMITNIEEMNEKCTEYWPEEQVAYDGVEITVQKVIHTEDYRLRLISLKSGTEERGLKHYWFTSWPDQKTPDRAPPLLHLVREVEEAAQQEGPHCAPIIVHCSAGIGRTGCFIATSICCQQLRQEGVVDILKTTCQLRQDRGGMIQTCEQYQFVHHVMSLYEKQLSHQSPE
#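 medium = Bis-Tris buffer pH 6.0, 2.5 mM DTT, 0.005% Tween 20 | test system = STEP (striatal-enriched tyrosine phosphatase) enzyme, cell-free | measure = normalized % inhibition | compound dosing = 20 µM, 1% DMSO | also added = 25 µM OMFP | schedule = reaction 20 min, ambient temperature | measured by = fluorescence read at 480 nm ex / 540 nm em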
# Rpn11 inh: inhibitors of human proteasome Rpn11; O00487; human 26S proteasome, Ub4-pepOG fluorescence polarization; 20S core pre-blocked with epoxomicin; inhibition, % at 20 µM; 0.59% of 360,000 active;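 active = inhibition at 20 µM, scaled to each plate's controls, above about 33%, limit read from the data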
# DNMT1 inh: blocks human DNA methyltransferase DNMT1; P26358; DNMT1 molecular beacon, Hinp1I cleavage, fluorescence; inhibition (reported as % activation of signal), % at 10 µM; 0.83% of 360,000 active; AID 588458; in the data active = inhibition above about 50%
# Scp1 inh: Scp-1 (human) phosphatase inhibition; AID 493091; Recombinant Scp1, phosphopeptide, malachite green phosphate absorbance; inhibition, % at 20 µM; Q9GZU7; 0.88% of 340,000 active;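 active = inhibition above about 50% at 20 µM, limit read from the data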;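 also: plate controls were DMSO wells with enzyme for no effect and wells lacking enzyme for full effect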
#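 System: SCP-1 catalytic domain; Reagent: Phospho 17-mer peptide substrate; Doses: one concentration, 20 µM, with 1.0% DMSO; Incubation: 45 min room-temperature reaction, 5 min colour, 30 min stabiliser; Signal: Phosphate-binding colour reagent, absorbance read at 630 nm.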
# An asterisk follows results filed as active; · = no result shown. Hits are enriched below; roughly 2% of the tested compounds scored in any of these assays.
SMILES,LMPTP inh,STEP inh,Rpn11 inh,DNMT1 inh,Scp1 inh
O=C1C2CC=C(Cl)CC2C(=O)N1CCN1CCOCC1 (stereo unspecified),-5,3,-15,4,-2
CC1(C(=O)NS(=O)(=O)C2CC2)CCCN(C(=O)COCc2ccccc2)C1 (stereo unspecified),-1,-4,0,1,·
N#C/C(=C/c1cccn1-c1cccc(C(=O)O)c1)c1ccc(Cl)cc1,8,6,18,80*,33
CCC(C)c1ccccc1NC(=O)c1cccnc1 (stereo unspecified),0,-2,-2,-1,-4
O=C1OC(c2cccs2)=N/C1=C\c1ccc(-c2ccccc2Cl)o1,2,-6,87*,-2,6
O=C1NC(=O)/C(=C\c2ccc(Sc3ccc(Cl)cc3)o2)N1,-2,-1,-3,28,21
O=C(Nc1cccc(C(=O)N2CCOCC2)c1)C1CC1,0,0,-3,-2,8
O=c1[nH]c2ccc(Cl)cc2c(-c2ccccc2)c1SC(=S)N1CCCCC1,1,11,31,-8,-4
CC(C=CC(O)=C1C(=O)CNC1=O)=C[C@@H](C)C1OC2(C)OC(C(=O)C3O[C@@]32C)C1C (stereo partly specified),1,·,·,·,·
O=C1c2cccc3c([N+](=O)[O-])ccc(c23)C(=O)N1O,22,10,-43,71*,83*
NC(=S)n1[nH]c(-c2ccc([N+](=O)[O-])cc2)c(N=Nc2cccc([N+](=O)[O-])c2)c1=O,58*,22,12,-2,74*
COc1ccc(Nc2cc(C)c3c(O)cccc3n2)cc1,79*,-3,2,-14,-4
O=c1cc(-c2ccccc2Cl)oc2cccc(O)c12,48,4,-3,7,9
O=[N+]([O-])c1ccc(Sc2nc3ccccc3o2)c([N+](=O)[O-])c1,2,5,5,52*,-6
O=C1C=C(N2CCOCC2)c2ccccc2C1=O,11,1,23,82*,0
O=C(O)c1ccccc1NS(=O)(=O)c1ccc(NN=Cc2cccc(Cl)c2)c([N+](=O)[O-])c1,83*,7,-6,35,-13
O=C(CS(=O)(=O)c1ccc(Cl)cc1)N1CCN(c2ccccc2)CC1,-1,0,2,2,·
O=C1c2ccccc2C(=O)c2c1cccc2N(CCO)CCO,2,-2,-52,-3,-10
CCN1C(=O)c2cccc3c(NC(=O)c4ccc(S(=O)(=O)N(C)C)cc4)ccc1c23,0,-4,8,-3,-16
O=C(/C=C/c1ccco1)NC(=S)Nc1cccc(C(=O)O)c1,0,15,-2,38,64*
C=CC#CC[N+]1(CC#Cc2ccccc2)CCOCC1,52*,5,139*,-30,9
CCOC(=O)C1=C(C)N=c2s/c(=C\c3ccc(OCC(=O)O)cc3)c(=O)n2C1c1ccccc1 (stereo unspecified),0,2,7,26,1
O=C(Nc1cccc(S(=O)(=O)NC2=NCCCCC2)c1)c1cc(-c2ccco2)nc2ccccc12,35,0,41*,97*,90*
Cc1cccc2c1NC(=O)C2=O,1,3,1,50*,48
O=C(c1cccs1)c1no[n+]([O-])c1C(=O)c1cccs1,0,33,5,64*,-9
Cc1ccc(NS(=O)(=O)c2cc([N+](=O)[O-])ccc2NNC(=S)Nc2cccc(Cl)c2)c(C)c1,7,3,76*,-1,-7
Cc1ccc(OCc2cc(C(=O)N(C)C3CCCc4ccccc43)no2)cc1C (stereo unspecified),5,-1,-2,15,·
